Consider 25 molecules from ChEMBL document CHEMBL4480462, “HPLC-Based Activity Profiling for Antiprotozoal Compounds in the Endemic Iranian Medicinal Plant Helichrysum oocephalum” (J Nat Prod, 2019).

One data set relates to Leishmania donovani. Put plainly: Antileishmanial activity against Leishmania donovani MHOM-ET-67/L82 axenic amastigotes after 70 hrs by resazurin staining based fluorescence assay. The data set is classed as functional, organism-based. The settings on record: MHOM-ET-67/L82, 70 h. In a few lines: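 Axenically grown amastigotes of strain MHOM-ET-67/L82 were exposed to serial drug dilutions of 11 3-fold steps spanning 100 to 0.001 μg/mL, with miltefosine as reference. IC50 was obtained by linear regression. Each assay was run singly and repeated at least twice, and the reported value is the average of two independent assays.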

The subject of the next data set is Plasmodium falciparum. Put plainly: Antiplasmodial activity against Plasmodium falciparum NF54 infected in human erythrocytes assessed as reduction in [3H]-hypoxanthine incorporation pretreated for 48 hrs followed by [3H]-hypoxanthine addition measured after 24 hrs by liquid scintillation counting method. It is filed as functional, organism-based. The gist of the method: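 Erythrocytic-stage NF54 parasites were tested over 11 3-fold serial dilutions from 100 to 0.001 μg/mL, with chloroquine as reference. IC50 was derived by linear regression. Runs were single and repeated at least twice, and the value given is the mean of two independent assays.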

The subject of another data set is L6. Put plainly: Cytotoxicity against rat L6 cells. The data set is classed as cell-based. The gist of the method:
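Rat skeletal myoblast L6 cells were exposed to 11 3-fold serial drug dilutions covering 100 to 0.001 μg/mL, with podophyllotoxin as reference. IC50 was calculated by linear regression. Runs were single and repeated at least two times, and the figure is the mean of two independent assays.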

Data set [1] in a line: Selectivity index, ratio of IC50 for rat L6 cells to IC50 for axenic amastigotes. In a few lines: (§1)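 The selectivity index is the IC50 in L6 cells divided by the IC50 in the named parasite. Each IC50 comes from 11-step 3-fold dilution series (100 to 0.001 μg/mL) fitted by linear regression and averaged over two independent assays.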
The nature of data set [2]: Selectivity index, ratio of IC50 for rat L6 cells to IC50 for Plasmodium falciparum NF54 infected in human erythrocytes. It is filed as toxicity, cell-based. The note with it: read-out: Ratio IC50. The gist of the method:
as §1

As to `CC(=O)c1c(O)c(Cc2c(O)c(C)c(C)oc2=O)c(O)c2c1OC(C)(C)C=C2`, the IC50 (usually the midpoint of a concentration-inhibition curve) in the data set with Leishmania donovani was 1.8 µM; in the data set with Plasmodium falciparum it was 11.3 µM; with L6, 53.1 µM. Also, in data set [1], the “Ratio IC50” value stood at 29.7. Further, the selectivity ratio in data set [2] is 4.7.
As for `CCC1=C(C)C(=O)C2(Cc3c(O)c(CC=C(C)C)c(O)c(C(=O)C(C)C)c3O2)O1` (configuration not stated), the concentration for half-maximal inhibition (IC50) in the data set on Leishmania donovani is 6 µM; in the data set on Plasmodium falciparum it was 18 µM; in the data set on L6, 43 µM. Besides, the “Ratio IC50” value in data set [1] turned out to be 7.2. For the same molecule, the selectivity ratio in data set [2] came out at 2.1.
Taken in the same sequence, the figures for `CCc1oc(=O)c(Cc2c(O)c(CC=C(C)CCC=C(C)C)c(O)c(C(=O)C(C)CC)c2O)c(O)c1C` (configuration not stated) were 5.6 µM, 1.2 µM, 36.3 µM, 6.4 and 15.7.
`CC(=O)c1c(O)c(CC=C(C)CCC=C(C)C)c(O)c2c1OC1(C2)OC(C)=C(C)C1=O` (configuration not stated): the IC50 with Leishmania donovani came to 2.8 µM; in the data set on Plasmodium falciparum, 23.9 µM; with L6, 43.4 µM. In data set [1], the “Ratio IC50” value was 15.6. Besides, the selectivity ratio in data set [2] was 2.2.
Taken in the same sequence, the figures for `CC(C)=CCCC(C)=CCc1c(O)c2c(c(C(=O)C(C)C)c1O)OC1(C2)OC(C)=C(C)C1=O` (configuration not stated) were 2.2 µM, 7.2 µM, 18.8 µM, 8.5 and 5.5.
Taken in the same sequence, the figures for `CCc1oc(=O)c(Cc2c(O)c(CC=C(C)C)c(O)c(C(=O)C(C)CC)c2O)c(O)c1C` (configuration not stated) were 16.8 µM, 2.5 µM, 37.8 µM, 2.25 and 5.36.
Turning to `CCC(=O)c1c(O)c(CC=C(C)C)c(O)c2c1OC1(C2)OC(C)=C(C)C1=O` (configuration not stated), the concentration for half-maximal inhibition (IC50) turned out to be 7.1 µM in the data set with Leishmania donovani, 31.7 µM in the data set with Plasmodium falciparum and 44.1 µM in the data set with L6. For the same molecule, the “Ratio IC50” value in data set [1] is 6.2. Besides, the selectivity ratio in data set [2] stood at 0.8.
Regarding `CC(C)=CCc1c(O)c2c(c(C(=O)C(C)C)c1O)OC1(C2)OC(C)=C(C)C1=O` (configuration not stated), the IC50 in the data set with Leishmania donovani was 1.9 µM; with Plasmodium falciparum, 22.7 µM; in the data set on L6 it was 20.1 µM. In addition, the “Ratio IC50” value in data set [1] was determined as 10.5. The selectivity ratio in data set [2] stood at 1.9.
Taken in the same sequence, the figures for `CCc1oc(=O)c(Cc2c(O)c(Cc3c(O)c(C)c(CC)oc3=O)c(O)c(C(=O)C(C)C)c2O)c(O)c1C` were 2.5 µM, 8.6 µM, 57.6 µM, 22.9 and 4.4.
`CCC(C)C(=O)c1c(O)c(CC=C(C)C)c(O)c(Cc2c(O)c(C)c(C)oc2=O)c1O` (configuration not stated): the IC50 with Leishmania donovani was 4.8 µM; in the data set with Plasmodium falciparum, 5.5 µM; in the data set with L6, 55.5 µM. In addition, the “Ratio IC50” value in data set [1] was 11.5. In addition, the selectivity ratio in data set [2] was 7.9.
As for `CCc1oc(=O)c(Cc2c(O)c(C)c(C)oc2=O)c(O)c1C`, the figures for the half-maximal inhibitory concentration (IC50) with Leishmania donovani, in the data set with Plasmodium falciparum and with L6 were 15.5 µM, 18.1 µM and 43.9 µM, respectively. Also, in data set [1], the “Ratio IC50” value is listed as 2.8. Also, in data set [2], the selectivity ratio stood at 3.4.
Consider `CCC(C)C(=O)c1c(O)c(CC=C(C)CCC=C(C)C)c(O)c(Cc2c(O)c(C)c(C)oc2=O)c1O` (configuration not stated), for which the results for the 50% inhibitory concentration (IC50) in the data set on Leishmania donovani, in the data set on Plasmodium falciparum and with L6 were 4.4 µM, 2.6 µM and 48.3 µM, respectively. For the same molecule, in data set [1], the “Ratio IC50” value stood at 11.1. Further, in data set [2], the selectivity ratio was 7.7.
For the molecule `CCc1oc(=O)c(Cc2c(O)c(C(=O)C(C)C)c(O)c3c2O[C@@]2(C)CC[C@@H]4[C@H]2[C@H]3C4(C)C)c(O)c1C`, the half-inhibitory concentration (IC50) with Leishmania donovani came to 2 µM; in the data set with Plasmodium falciparum, 7.12 µM; with L6 it was 12 µM. The “Ratio IC50” value in data set [1] came to 6. In data set [2], the selectivity ratio is 1.7.
For the molecule `Cc1oc(=O)c(Cc2c(O)c(C)c(C)oc2=O)c(O)c1C`, the IC50 with Leishmania donovani came to 15.7 µM; in the data set with Plasmodium falciparum it was 22.3 µM; with L6, 26.5 µM. Moreover, the “Ratio IC50” value in data set [1] came out at 1.7. In addition, the selectivity ratio in data set [2] stood at 2.5.
In the same order, the values of `CCC(C)C(=O)c1c(O)c(CC=C(C)C)c(O)c2c1OC1(C2)OC(C)=C(C)C1=O` (configuration not stated) are 1.7 µM, 7.6 µM, 13.2 µM, 7.6 and 4.8.
With `CC(C)=CCc1c(O)c(Cc2c(O)c(C)c(C)oc2=O)c(O)c(C(=O)C(C)C)c1O`, the values for the IC50 in the data set with Leishmania donovani, with Plasmodium falciparum and in the data set with L6 were 5.8 µM, 8 µM and 61.1 µM, respectively. Besides, in data set [1], the “Ratio IC50” value stood at 10.4. Moreover, the selectivity ratio in data set [2] turned out to be 5.5.
On to `CCc1oc(=O)c(Cc2c(O)c(CC=C(C)CCC=C(C)C)c(O)c(C(=O)C(C)C)c2O)c(O)c1C`, for which the results for the IC50 with Leishmania donovani, with Plasmodium falciparum and with L6 were 2.7 µM, 3.8 µM and 39.7 µM, respectively. In data set [1], the “Ratio IC50” value was determined as 15. For the same molecule, the selectivity ratio in data set [2] came out at 11.3.
Take `CCC1=C(C)C(=O)C2(Cc3c(O)c(CC=C(C)C)c(O)c(C(C)=O)c3O2)O1` (configuration not stated): the values for the 50% inhibitory concentration (IC50) with Leishmania donovani, in the data set on Plasmodium falciparum and in the data set on L6 were 5.8 µM, 23.1 µM and 55.1 µM, respectively. The “Ratio IC50” value in data set [1] is given as 9.5. For the same molecule, the selectivity ratio in data set [2] came out at 2.3.
In the same order, the values of `CC(=O)c1c(O)c(CC=C(C)C)c(O)c2c1OC1(C2)OC(C)=C(C)C1=O` (configuration not stated) are 5.1 µM, 14.6 µM, 56.3 µM, 11.1 and 3.9.
In the same order, the values of `CCc1oc(=O)c(Cc2c(O)c(CC=C(C)C)c(O)c(C(=O)C(C)C)c2O)c(O)c1C` are 13.7 µM, 7.4 µM, 52.2 µM, 3.8 and 7.6.
Taken in the same sequence, the figures for `CC(C)=CCCC(C)=CCc1c(O)c(Cc2c(O)c(C)c(C)oc2=O)c(O)c(C(=O)C(C)C)c1O` were 3.1 µM, 5.7 µM, 38.4 µM, 12.3 and 9.6.
For `CCc1oc(=O)c(Cc2c(O)c3c(c(C(=O)C(C)C)c2O)OC(C)(CCC=C(C)C)C=C3)c(O)c1C` (racemic), the results for the IC50 in the data set with Leishmania donovani, in the data set on Plasmodium falciparum and in the data set on L6 were 1.9 µM, 9.3 µM and 21.4 µM, respectively. Besides, the “Ratio IC50” value in data set [1] worked out at 11.2. Moreover, in data set [2], the selectivity ratio came to 2.3.
For the molecule `CCc1oc(=O)c(Cc2c(O)c(C)c(CC)oc2=O)c(O)c1C` [HELIPYRONE], the IC50 with Leishmania donovani came to 14.9 µM; in the data set with Plasmodium falciparum it was 8.9 µM; in the data set on L6, 54.3 µM. In data set [1], the “Ratio IC50” value amounted to 3.6. The selectivity ratio in data set [2] is 5.4.
Molecule `CCCCCCCCCCCCCCCCOP(=O)([O-])OCC[N+](C)(C)C` [MILTEFOSINE] showed an IC50 in the data set on Leishmania donovani of 0.285 µM.
In the data set with L6, `COc1cc([C@@H]2c3cc4c(cc3[C@H](O)[C@H]3COC(=O)[C@H]23)OCO4)cc(OC)c1OC` [PODOFILOX] had an IC50 of 0.005 µM.
